Source: ChEMBL document CHEMBL4428054, “Synthesis of Fluorescent Binaphthyl Amines That Bind c-MYC G-Quadruplex DNA and Repress c-MYC Expression” (J Med Chem, 2016)
Active and inactive are the calls of the source. The calls are words filed in the database; no cut-off is given here.

What was measured:
HeLa [1] = assay: Cell cycle arrest in human HeLa cells assessed as accumulation at G2/M phase at 5 uM incubated for 24 hrs by propidium iodide staining based flow cytometry (reference value: 25.5%); format: functional
dsDNA [2] = assay: Binding affinity to 20 equivalents of dsDNA (unknown origin) in 100 mM KCl, 10 mM Tris.HCl at pH 7.4 by fluorescence spectroscopy relative to untreated control; format: nucleic-acid assay
How it was run: (§1)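 Fluorescence titration in 100 mM KCl, 10 mM Tris·HCl, pH 7.4. Excitation was 350 nm and emission was read at the 430 nm maximum. Ligand (1 μM for c-MYC) was titrated with increasing quadruplex or ds DNA, up to 20 equiv. Change in intensity was scored, and Kd was derived from the titration curves.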

Quadruplex DNA [3] = assay: Binding affinity to pre-annealed c-MYC G-quadruplex (unknown origin) in 100 mM KCl, 10 mM Tris.HCl at pH 7.4 by fluorescence spectroscopy relative to untreated control; format: nucleic-acid assay, unidentified; how it was run: as §1
unidentified [4] = assay: Selectivity for 5'-FAM and 3'-TAMRA-labeled c-MYC G-quadruplex (unknown origin) over 5'-FAM and 3'-TAMRA-labeled c-KIT2 G-quadruplex (unknown origin)
[5] = Drug localization in nucleus of human HeLa cells at 5 uM incubated for 2 hrs by fluorescence microscopy; format: ADME, subcellular
How it was run: (§2)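 Intrinsic ligand fluorescence imaged by fluorescence microscopy in HeLa cells after 2 h at 5.0 μM. Merged images were used to assign nuclear versus cytoplasmic localisation.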

HeLa [6] = assay: Cell cycle arrest in human HeLa cells assessed as accumulation at subG1 phase at 5 uM incubated for 24 hrs by propidium iodide staining based flow cytometry (reference value: 2.2%); format: functional
Quadruplex DNA [7] = assay: Stabilization of 5'-FAM and 3'-TAMRA-labeled k-RAS G-quadruplex (unknown origin) assessed as change in melting temperature at 1 uM by FRET assay; format: nucleic-acid assay; settings: unidentified
How it was run: (§3)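 FRET melting of dual-labelled (5′-FAM/3′-TAMRA) promoter quadruplexes or duplex in 60 mM potassium cacodylate buffer, pH 7.4. ΔTm is taken against ligand-free Tm. The ligand was tested across a concentration series. Maximum measurable Tm is 93 °C.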

Quadruplex DNA [8] = assay: Stabilization of 5'-FAM and 3'-TAMRA-labeled c-KIT2 G-quadruplex (unknown origin) assessed as change in melting temperature at 1 uM in presence of 100 nM to 10 uM dsDNA by FRET assay; format: nucleic-acid assay; settings: unidentified
[9] = Selectivity for 5'-FAM and 3'-TAMRA-labeled c-MYC G-qudaruplex (unknown origin) over 5'-FAM and 3'-TAMRA-labeled c-KIT1 G-qudaruplex (unknown origin)
HeLa [10] = assay: Effect on GAPDH mRNA expression in human HeLa cells at 1 to 5 uM incubated for 24 hrs by RT-PCR method; format: ADME, cell-based
HeLa [11] = assay: Effect on GAPDH protein expression in human HeLa cells at 1 to 5 uM incubated for 24 hrs by Western blot method; format: ADME, cell-based
How it was run: (§4)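 Western blot of HeLa lysates after 24 h at 1, 2.5 or 5 μM, with DMSO control. c-MYC was probed, GAPDH served as loading control, and bands were quantified by densitometry.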

[12] = Drug localization in cytoplasm of human HeLa cells at 5 uM incubated for 2 hrs by fluorescence microscopy; format: ADME, subcellular; how it was run: as §2
Quadruplex DNA [13] = assay: Stabilization of 5'-FAM and 3'-TAMRA-labeled c-KIT1 G-quadruplex (unknown origin) assessed as change in melting temperature at 1 uM in presence of 100 nM to 10 uM dsDNA by FRET assay; format: nucleic-acid assay; settings: unidentified
Quadruplex DNA [14] = assay: Stabilization of 5'-FAM and 3'-TAMRA-labeled k-RAS G-quadruplex (unknown origin) assessed as change in melting temperature at 1 uM in presence of 100 nM to 10 uM dsDNA by FRET assay; format: nucleic-acid assay; settings: unidentified
Quadruplex DNA [15] = assay: Stabilization of 5'-FAM and 3'-TAMRA-labeled c-KIT1 G-quadruplex (unknown origin) assessed as change in melting temperature at 1 uM by FRET assay; format: nucleic-acid assay; settings: unidentified; how it was run: as §3
HeLa [16] = assay: Cell cycle arrest in human HeLa cells assessed as accumulation at G0/G1 phase at 5 uM incubated for 24 hrs by propidium iodide staining based flow cytometry (reference value: 61.5%); format: functional
Quadruplex DNA [17] = assay: Stabilization of c-MYC G-quadruplex in human HeLa cells assessed as reduction in c-MYC mRNA level at 5 uM incubated for 24 hrs by Western blot method; format: cell-based; parameters: scale not given: the % may be the effect or the level left; settings: in the assay text read “c-MYC protein level” for “c-MYC mRNA level”; how it was run: as §4
Quadruplex DNA [18] = assay: Binding affinity to pre-annealed c-KIT1 G-quadruplex (unknown origin) in 100 mM KCl, 10 mM Tris.HCl at pH 7.4 by fluorescence spectroscopy relative to untreated control; format: nucleic-acid assay, unidentified; how it was run: as §1
HeLa [19] = assay: Induction of apoptosis in human HeLa cells assessed as viable cell level at 5 uM incubated for 24 hrs by Annexin V-FITC staining based flow cytometry; format: functional
A549 = assay: Cytotoxicity against human A549 cells incubated for 24 hrs by MTT assay; format: functional, cell-based; settings: A549, 24 h
How it was run: (§5)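 MTT growth-inhibition assay in HeLa, A549 and mouse C2C12 cells. Cells given 0.1% DMSO served as control. IC50 values were reported.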

dsDNA [20] = assay: Binding affinity to dsDNA (unknown origin) in 10 mM Tris.HCl buffer containing 100 mM KCl at pH 7.4 by UV/Visible spectroscopy; format: nucleic-acid assay
Quadruplex DNA [21] = assay: Stabilization of c-MYC G-quadruplex in human HeLa cells assessed as reduction in c-MYC mRNA level at 5 uM incubated for 24 hrs by RT-PCR method; format: cell-based; parameters: scale not given: the % may be the effect or the level left
How it was run: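 qRT-PCR on HeLa cells treated 24 h at 1.0, 2.5 or 5.0 μM. c-MYC mRNA was normalised to GAPDH and compared with 0.1% DMSO-treated control.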

dsDNA [22] = assay: Stabilization of 5'-FAM and 3'-TAMRA-labeled dsDNA (unknown origin) assessed as change in melting temperature at 1 uM by FRET assay; format: nucleic-acid assay; how it was run: as §3
Quadruplex DNA [23] = assay: Binding affinity to pre-annealed c-MYC G-quadruplex (unknown origin) assessed as increase in fluorescence intensity at 1 uM in 100 mM KCl, 10 mM Tris.HCl at pH 7.4 by fluorescence spectroscopy relative to untreated control; format: nucleic-acid assay; settings: unidentified; how it was run: as §1
Quadruplex DNA [24] = assay: Stabilization of 5'-FAM and 3'-TAMRA-labeled c-MYC G-quadruplex (unknown origin) assessed as change in melting temperature at 1 uM in presence of 100 nM to 10 uM dsDNA by FRET assay; format: nucleic-acid assay; settings: unidentified
unidentified [25] = assay: Selectivity for 5'-FAM and 3'-TAMRA-labeled c-MYC G-quadruplex (unknown origin) over 5'-FAM and 3'-TAMRA-labeled k-RAS G-quadruplex (unknown origin)
Quadruplex DNA [26] = assay: Stabilization of 5'-FAM and 3'-TAMRA-labeled c-MYC G-quadruplex (unknown origin) assessed as change in melting temperature at 1 uM by FRET assay; format: nucleic-acid assay; settings: unidentified; how it was run: as §3
Quadruplex DNA [27] = assay: Binding affinity to pre-annealed c-KIT2 G-quadruplex (unknown origin) in 100 mM KCl, 10 mM Tris.HCl at pH 7.4 by fluorescence spectroscopy relative to untreated control; format: nucleic-acid assay, unidentified; how it was run: as §1
HeLa [28] = assay: Cell cycle arrest in human HeLa cells assessed as accumulation at S phase at 5 uM incubated for 24 hrs by propidium iodide staining based flow cytometry (reference value: 10.8%); format: functional
Quadruplex DNA [29] = assay: Binding affinity to pre-annealed c-MYC G-quadruplex (unknown origin) in 10 mM Tris.HCl buffer containing 100 mM KCl at pH 7.4 by UV/Visible spectroscopy; format: nucleic-acid assay, unidentified
How it was run: (§6)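 UV–vis titration of 20 μM ligand with preannealed c-MYC quadruplex (0–1.4 equiv) in 100 mM KCl, 10 mM Tris·HCl, pH 7.4. Hypochromicity was followed at the 362 nm ligand band, because the 298 nm band overlaps DNA absorbance. Kd was fitted with the Hill 1 equation.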

HeLa [30] = assay: Induction of apoptosis in human HeLa cells assessed as early apoptotic cells level at 5 uM incubated for 24 hrs by Annexin V-FITC staining based flow cytometry (reference value: 1.1%); format: functional
Quadruplex DNA [31] = assay: Binding affinity to c-MYC G-quadruplex (unknown origin) by 1H-NMR spectroscopy; format: nucleic-acid assay; settings: unidentified
How it was run: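 1D 1H NMR of c-MYC quadruplex DNA at different ligand:DNA ratios, monitoring imino and aromatic regions against partial signal assignments. Chemical shift perturbation or line broadening was noted separately at ratios below 1 and at ratios of 1 or above.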

HeLa [32] = assay: Induction of apoptosis in human HeLa cells assessed as late apoptotic cells level at 5 uM incubated for 24 hrs by Annexin V-FITC staining based flow cytometry (reference value: 0.8%); format: functional
dsDNA [33] = assay: Stabilization of 5'-FAM and 3'-TAMRA-labeled dsDNA (unknown origin) assessed as change in melting temperature at 5 uM by FRET assay; format: nucleic-acid assay; how it was run: as §3
C2C12 = assay: Cytotoxicity against mouse C2C12 cells incubated for 24 hrs by MTT assay; format: cell-based; settings: C2C12, 24 h; how it was run: as §5
HeLa [34] = assay: Induction of apoptosis in human HeLa cells assessed as necrotic cells level at 5 uM incubated for 24 hrs by Annexin V-FITC staining based flow cytometry (reference value: 0.1%); format: functional
Quadruplex DNA [35] = assay: Binding affinity to pre-annealed c-MYC G-quadruplex (unknown origin) assessed as hypochromacity at 20 uM in 10 mM Tris.HCl buffer containing 100 mM KCl at pH 7.4 by UV/Visible spectroscopy; format: nucleic-acid assay; settings: unidentified; how it was run: as §6
HeLa [36] = assay: Cytotoxicity against human HeLa cells incubated for 24 hrs by MTT assay; format: functional, cell-based; how it was run: as §5
Quadruplex DNA [37] = assay: Binding affinity to pre-annealed k-RAS G-quadruplex (unknown origin) in 100 mM KCl, 10 mM Tris.HCl at pH 7.4 by fluorescence spectroscopy relative to untreated control; format: nucleic-acid assay, unidentified; how it was run: as §1
Quadruplex DNA [38] = assay: Stabilization of 5'-FAM and 3'-TAMRA-labeled c-KIT2 G-quadruplex (unknown origin) assessed as change in melting temperature at 1 uM by FRET assay; format: nucleic-acid assay; settings: unidentified; how it was run: as §3
Quadruplex DNA [39] = assay: Effect on parallel topology of c-MYC G-quadruplex (unknown origin) at 0 to 5 equivalent by CD spectroscopy; format: nucleic-acid assay; settings: unidentified

CN(C)CCCn1cc(CNC(=O)c2ccc(Nc3ccc(-c4ccc(Nc5ccc(C(=O)NCc6cn(CCCN(C)C)nn6)cc5)c5ccccc45)c4ccccc34)cc2)nn1
Activity (HeLa [1]): 29.9%
Activity (dsDNA [2]): inactive
Kd (Quadruplex DNA [3]): 4.2 µM
Selectivity ratio (unidentified [4]): 3 to 5
Drug uptake [5]: Active
Activity (HeLa [6]): 32.2%
ΔTm (Quadruplex DNA [7]): 22 °C
Activity (Quadruplex DNA [8]): Active
Selectivity ratio [9]: 3 to 5
Activity (HeLa [10]): Non-Toxic
Activity (HeLa [11]): Non-Toxic
Drug uptake [12]: Active
Activity (Quadruplex DNA [13]): Active
Activity (Quadruplex DNA [14]): Active
ΔTm (Quadruplex DNA [15]): 11 °C
Activity (HeLa [16]): 33.7%
Activity (Quadruplex DNA [17]): 68%
Kd (Quadruplex DNA [18]): 10.2 µM
Activity (HeLa [19]): Active
IC50 (A549): ≥ 40 µM
Activity (dsDNA [20]): inactive
Activity (Quadruplex DNA [21]): 58%
ΔTm (dsDNA [22]): 2 °C
fold change (FC) (Quadruplex DNA [23]): 3.5
Activity (Quadruplex DNA [24]): Active
Selectivity ratio (unidentified [25]): 3 to 5
ΔTm (Quadruplex DNA [26]): 23 °C
Kd (Quadruplex DNA [27]): 11.1 µM
Activity (HeLa [28]): 4.2%
Kd (Quadruplex DNA [29]): 4.4 µM
Activity (HeLa [30]): 55.9%
Activity (Quadruplex DNA [31]): Active
Activity (HeLa [32]): 12%
Activity (dsDNA [33]): inactive
IC50 (C2C12): ≥ 40 µM
Activity (HeLa [34]): 0.6%
Activity (Quadruplex DNA [35]): 37%
IC50 (HeLa [36]): 5.53 µM
Kd (Quadruplex DNA [37]): 11.4 to 13.8 µM
ΔTm (Quadruplex DNA [38]): 15 °C
Activity (Quadruplex DNA [39]): inactive
